The text below walks through data of ChEMBL document CHEMBL1128301, “Cephalosporin derivatives of doxorubicin as prodrugs for activation by monoclonal antibody-beta-lactamase conjugates” (J Med Chem, 1995).

Holding throughout (assay type): functional, cell-based
In test [1] the test system is H2981 cell line. The test can be described thus: Concentration resulting in 50% incorporation of [3H]thymidine compared to untreated control cells on H2981 human lung adenocarcinoma cells in the presence of 10 ug/mL Enterobacter cloacae P99 beta-lactamase (ECIbL). The note with it: H2981, 1 h. An outline of the steps: (§1)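 H2981 cells in IMDM/10% FBS were seeded at 4000 or 8000 per well and left 18 h at 37 °C. Drug, ±EClbL, was given in RPMI/10% FBS over a concentration range for 1 h at 37 °C, then washed off and cells kept 18 h. [³H]thymidine (1 μCi/well) was pulsed 6 h (8000 cells) or 18 h (4000 cells).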

In test [2] the test system is H2981 cell line. The test can be described thus: Bacillus cereus beta-lactamase (BCbL) enzyme concentration required to achieve an IC50 value of compound on H2981 lung adenocarcinoma cells. As to conditions: Homo sapiens. An outline of the steps: (§2)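 H2981 cells were plated at 4000 or 8000/well and allowed to adhere 18 h at 37 °C. Prodrug was held fixed at 1 μM while β-lactamase was titrated. After 1 h at 37 °C, cells were washed and incubated 18 h. A [³H]thymidine pulse (1 μCi/well) followed, 6 h or 18 h depending on seeding.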

Test [3] deals with H2981 cell line. The test can be described thus: Escherichia coli TEM-1 beta-lactamase (ECbL) enzyme concentration required to achieve an IC50 value of compound on H2981 lung adenocarcinoma cells. As to conditions: Homo sapiens. The method, boiled down: as §2
The subject of test [4] is H2981 cell line. The test can be described thus: Concentration resulting in 50% incorporation of [3H]thymidine compared to untreated control cells on H2981 human lung adenocarcinoma cells in the presence of doxorubicin. As to conditions: H2981, 1 h. The method, boiled down: as §1
For test [5], the system named is H2981 cell line. The test can be described thus: Concentration resulting in 50% incorporation of [3H]thymidine compared to untreated control cells on H2981 human lung adenocarcinoma cells in the absence of Enterobacter cloacae P99 beta-lactamase (ECIbL). As to conditions: H2981, 1 h. The method, boiled down: as §1
Test [6] deals with H2981 cell line. The test can be described thus: Enterobacter cloacae P99 beta-lactamase (ECIbL) enzyme concentration required to achieve an IC50 value of compound on H2981 lung adenocarcinoma cells. As to conditions: Homo sapiens. An outline of the steps:
as §2

In test [7] the test system is H2981 cell line. The test can be described thus: Cytotoxicity on H2981 Human lung adenocarcinoma cells. The method, boiled down: as §1

One may read the IC50 as the concentration that gives 50% inhibition. Regarding `COc1cccc2c1C(=O)c1c(O)c3c(c(O)c1C2=O)C[C@@](O)(C(=O)CO)C[C@@H]3OC1CC(NC(=O)OCC2=C(C(=O)O)N3C(=O)[C@@H](NC(=O)C(c4ccccc4)S(=O)(=O)O)[C@H]3SC2)C(O)C(C)O1` (some centres not stated), the IC50 came out at 470 nM in test [1]; 0.39 nM in test [2]; 22.7 nM in test [3]; 560 nM in test [4]; 14800 nM in test [5]; 5.65 nM in test [6].
On to `COc1cccc2c1C(=O)c1c(O)c3c(c(O)c1C2=O)C[C@@](O)(C(=O)CO)C[C@@H]3OC1CC(NC(=O)OCC2=C(C(=O)O)N3C(=O)[C@@H](NC(=O)CCCC(=O)O)[C@H]3SC2)C(O)C(C)O1` (some centres not stated), for which the IC50 was 470 nM in test [1]; 1.13 nM in test [2]; 6.5 nM in test [3]; 480 nM in test [4]; 21900 nM in test [5]; 0.039 nM in test [6].
In test [7], `COc1cccc2c1C(=O)c1c(O)c3c(c(O)c1C2=O)C[C@@](O)(C(=O)CO)C[C@@H]3O[C@H]1C[C@H](N)[C@H](O)[C@H](C)O1` [DOXORUBICIN] displayed an IC50 of 500 nM.
`COc1cccc2c1C(=O)c1c(O)c3c(c(O)c1C2=O)C[C@@](O)(C(=O)CO)C[C@@H]3OC1CC(NC(=O)OCC2=C(C(=O)O)N3C(=O)[C@@H](NC(=O)CSC4OC(CO)C(O)C(O)C4O)[C@H]3SC2)C(O)C(C)O1` (some centres not stated): the IC50 in test [1] is 450 nM; in test [2] it was 1.58 nM; in test [3], 1.13 nM; in test [4], 460 nM; in test [5], 2500 nM; in test [6] it was 0.13 nM.
Consider `COc1cccc2c1C(=O)c1c(O)c3c(c(O)c1C2=O)C[C@@](O)(C(=O)CO)C[C@@H]3OC1CC(NC(=O)OCC2=C(C(=O)O)N3C(=O)[C@@H](NC(=O)Cc4cccs4)[C@H]3SC2)C(O)C(C)O1` (some centres not stated), for which the IC50 in test [1] was found to be 550 nM; in test [2], 0.21 nM; in test [3], 0.25 nM; in test [4], 560 nM; in test [5], 10300 nM; in test [6], 0.024 nM.
Take `COc1cccc2c1C(=O)c1c(O)c3c(c(O)c1C2=O)C[C@@](O)(C(=O)CO)C[C@@H]3OC1CC(NC(=O)OCC2=C(C(=O)O)N3C(=O)[C@@H](NC(=O)Cc4ccccc4)[C@H]3SC2)C(O)C(C)O1` (some centres not stated): the IC50 in test [1] is 750 nM; in test [2], 0.25 nM; in test [3], 0.68 nM; in test [4], 550 nM; in test [5], 7400 nM; in test [6] it was 0.012 nM.
As for `COc1cccc2c1C(=O)c1c(O)c3c(c(O)c1C2=O)C[C@@](O)(C(=O)CO)C[C@@H]3OC1CC(NC(=O)OCC2=C(C(=O)O)N3C(=O)[C@@H](N)[C@H]3SC2)C(O)C(C)O1` (some centres not stated), the IC50 was 430 nM in test [1]; 24.9 nM in test [2]; 185 nM in test [3]; 460 nM in test [4]; 8200 nM in test [5]; 9.86 nM in test [6].
